Measurements from PMC5576345 (Chemical communications (Cambridge, England), 2017).
Read-outs that look alike come from different tables or passages of the source.

Legend:
[1] = target: rTbHK1 (recombinant T. brucei hexokinase 1); assay: rTbHK1 enzyme inhibition assay; format: biochemical, Trypanosoma brucei; conditions: read-out: TbHK1 IC50; dose-response
Summary of the method: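 Recombinant TbHK1 was expressed in and isolated from Escherichia coli or yeast. The purified enzyme was tested in triplicate for percent inhibition at 10 μM test compound. IC50 was taken as the concentration giving 50% inhibition of TbHK1 activity.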

BSF T. brucei [2] = assay: Growth inhibition of BSF T. brucei cultures; format: cell-based, Trypanosoma brucei; conditions: for EC50: read-out: BSF EC50, dose-response in triplicate, 384-well format
Summary of the method: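 Bloodstream-form T. brucei cultures were treated in triplicate with test compound at 10 μM, with DMSO vehicle as negative control and a reference inhibitor as positive control on each plate. Percent growth inhibition was calculated against DMSO-treated parasites on the same plate. Compounds giving >50% inhibition at 10 μM went to triplicate dose-response curves, and the EC50 was fitted as the concentration killing 50% of parasites.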

[3] = target: rTbHK1 (recombinant T. brucei hexokinase 1); conditions: read-out: rTbHK1 IC50; initial round of SAR study; cited from earlier work
BSF T. brucei [4] = conditions: cited from earlier work
mammalian hexokinase = conditions: cited from earlier work
human cell lines = conditions: cited from earlier work

Structure (SMILES)	IC50 [1] [µM]	%BSF Growth Inhibition (10 μM) (BSF T. brucei [2]; 10 μM, triplicate, vs DMSO controls) [%]	EC50 (BSF T. brucei [2]) [µM]	IC50 [3] [µM]	Trypanocidal activity against whole-cell BSF parasites (result in words) (BSF T. brucei [4])	Impact on a mammalian hexokinase (mammalian hexokinase)	Toxicity toward human cell lines (human cell lines)
CC(C)(C)c1ccc(C(=O)Nc2cc(Cl)c(Br)cc2C(=O)O)cc1 [Compound 2]	0.98 ± 0.067	6.9 ± 3.0	> 10	0.98 ± 0.07	not an effective trypanocide	no impact	no appreciable toxicity
N=C(N)c1ccc(OCCCCCOc2ccc(C(=N)N)cc2)cc1 [pentamadine]	–	–	0.003 ± 0.001	–	–	–	–
